What was measured:
[1] = test system: P388; assay: antitumor activity against lymphocyte leukemia P388 in mice as percentage of increase in life span for 1 day schedule; format: functional, Mus musculus
Procedure, shortened: (§1)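 Mice bearing lymphocytic leukemia P388 were treated. The value is the percent increase in life span at the highest nontoxic dose tested.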

[2] = test system: L1210; assay: inhibition of proliferation of cultured lymphoid leukemia L1210 cells during 48 hr.; format: functional; details: Mus musculus, L1210, 48 h, read-out: ID50
Procedure, shortened: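 Cultured L1210 cells were exposed to agent for 48 h. The value is the concentration that holds proliferation to 50% of untreated control.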

[3] = test system: L1210; assay: Fraction of the cell population of cultured lymphoid leukemia L1210 cells in mitosis after 24 hr; at the concentration of 0.3 uM; format: functional, Mus musculus
[4] = test system: L1210; assay: Fraction of the cell population of cultured lymphoid leukemia L1210 cells in mitosis after 12 hr; format: functional, Mus musculus
[5] = test system: P388; assay: antitumor activity against lymphocyte leukemia P388 in mice as percentage of increase in life span for 30th day survivor, 1-5 days schedule.; format: functional, Mus musculus
[6] = test system: P388; assay: antitumor activity against lymphocyte leukemia P388 in mice as percentage of increase in life span for 1-5 days schedule (values in the parenthesen indicates dose); format: functional, Mus musculus; procedure, shortened: as §1
[7] = test system: KB; assay: Inhibition of colony formation of KB human epidermoid carcinoma cells.; format: functional; details: read-out: ED50 (the source's name)
[8] = test system: L1210; assay: Antitumor activity against lymphoid leukemia L1210 in mice for 1-9 days schedule; format: functional, Mus musculus
Procedure, shortened: (§2)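 Mice bearing L1210 leukemia; the read-out is the percent increase in life span, reported at the highest nontoxic dose tested. Toxic doses are flagged separately.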

[9] = test system: L1210; assay: Antitumor activity against lymphoid leukemia L1210 in mice for 1 day schedule; format: functional, Mus musculus; procedure, shortened: as §2
[10] = test system: L1210; assay: Fraction of the cell population of cultured lymphoid leukemia L1210 cells in mitosis after 12 hr; at the concentration of 0.01 uM; format: functional, Mus musculus
[11] = test system: L1210; assay: Fraction of the cell population of cultured lymphoid leukemia L1210 cells in mitosis after 12 hr; at the concentration of 0.3 uM; format: functional, Mus musculus
[12] = test system: L1210; assay: Fraction of the cell population of cultured lymphoid leukemia L1210 cells in mitosis after 12 hr; at the concentration of 0.03 uM; format: functional, Mus musculus
[13] = test system: L1210; assay: Fraction of the cell population of cultured lymphoid leukemia L1210 cells in mitosis after 24 hr; format: functional, Mus musculus
[14] = test system: HEp-2 (Homo sapiens); assay: Inhibition of colony formation of human epidermoid carcinoma no. 2 (HEp-2) cells.; details: read-out: ED50 (the source's name)
[15] = test system: P388; assay: antitumor activity against lymphocyte leukemia P388 in mice as percentage of increase in life span for 1-9 days schedule; format: functional, Mus musculus; procedure, shortened: as §1
[16] = test system: L1210; assay: Fraction of the cell population of cultured lymphoid leukemia L1210 cells in mitosis after 12 hr; at the concentration of 0.1 uM; format: functional, Mus musculus
[17] = test system: P388; assay: antitumor activity against lymphocyte leukemia P388 in mice as percentage of increase in life span for 1-9 days schedule. (values in the parenthesen indicates dose); format: functional, Mus musculus; procedure, shortened: as §1
[18] = test system: L1210; assay: Fraction of the cell population of cultured lymphoid leukemia L1210 cells in mitosis after 24 hr at the concentration of 0.3 uM; format: functional, Mus musculus
[19] = test system: L1210; assay: Fraction of the cell population of cultured lymphoid leukemia L1210 cells in mitosis after 12 hr at the concentration of 0.03 uM; format: functional, Mus musculus

Row | EC50 [7] [nM] | SMILES | ILS [1] [%] | IC50 [2] [nM] | ILS [9] [%] | also measured
1 | – | CCOC(=O)Nc1cc2ncc(-c3ccccc3)nc2c(N)n1 | 0 | > 300 | – | Mitotic index [3]: 0.02
2 | – | CCOC(=O)Nc1cc2c(c(N)n1)N=C(c1ccc3ccccc3c1)CN2 | – | 6 | – | Mitotic index [4]: 0.6; ILS [5]: 66%; ILS (mg/kg) [6]: 53%
3 | – | CCOC(=O)Nc1cc(N(C)CC(O)c2ccccc2)c(N)c(N)n1 (centres undefined) | 0 | > 300 | – | –
4 | 24000 | CCOC(=O)Nc1cc(N)c2c(n1)NCC(CN(C)c1ccc(C(=O)OC)cc1)=N2 | – | – | 0 | ILS [8]: 0%
5 | 21000 | COC(=O)c1ccc(N(C)CC2=Nc3c(N)nc(N)nc3NC2)cc1 | – | – | – | –
6 | – | CCOC(=O)Nc1cc2c(c(N)n1)N=C(c1ccc(-c3ccccc3)cc1)CN2 | 36 | 6.1 | – | Mitotic index [10]: 0.65; Mitotic index [11]: 0.42
7 | – | CCOC(=O)Nc1cc2ncc(-c3ccc(C(F)(F)F)cc3)nc2c(N)n1 | – | > 300 | – | –
8 | – | CCOC(=O)Nc1cc2c(c(N)n1)N=C(CN(C)c1ccccc1)CN2 | 114 | 8.4 | – | Mitotic index [12]: 0.77; Mitotic index [13]: 0.8
9 | – | CCOC(=O)Nc1cc2c(c(N)n1)N=C(CCc1ccccc1)CN2 | 29 | 13 | – | Mitotic index [3]: 0.33
10 | > 100000 | COC(=O)c1ccc(N(C)CC2=Nc3c(cc(N)nc3Cl)NC2)cc1 | – | – | – | –
11 | – | CCOC(=O)Nc1cc2ncc(CNc3ccc(C(=O)OCC)cc3)nc2c(N)n1 | – | – | – | EC50 [14]: 42000 nM
12 | > 100000 | CCOC(=O)Nc1cc2ncc(C(=O)N(C)c3ccccc3)nc2c(N)n1 | – | – | 0 | –
13 | 10000 | CCOC(=O)c1ccc(NCC2=Nc3c(N)nc(N)nc3NC2)cc1 | – | – | 8 | ILS [8]: 0%
14 | 240000 | CCOC(=O)Nc1cc(N)c2nc(CN(C)c3ccc(C(=O)OC)cc3)cnc2n1 | – | – | 0 | ILS [8]: 0%
15 | > 100000 | CN(Cc1cnc2cc(N)nc(N)c2n1)c1ccccc1 | – | – | 0 | ILS [8]: 0%
16 | 17000 | CCOC(=O)c1ccc(NCc2cnc3nc(N)nc(N)c3n2)cc1 | – | – | 0 | ILS [8]: 0%

Row | EC50 [7] [nM] | SMILES | ILS [1] [%] | IC50 [2] [nM] | ILS [9] [%] | also measured
17 | 19000 | COC(=O)c1ccc(N(C)Cc2cnc3nc(N)nc(N)c3n2)cc1 | – | – | 3 | ILS [8]: 2%
18 | 8000 | CCOC(=O)Nc1cc2c(c(O)n1)N=C(CN(C)c1ccc(C(=O)OC)cc1)CN2 | – | – | 2 | –
19 | – | CN(CC1=Nc2c(cc(N)nc2N)NC1)c1ccccc1 | – | 5.8 | – | ILS [15]: 30%; Mitotic index [16]: 0.44; Mitotic index [11]: 0.61
20 | – | CCOC(=O)Nc1cc2c(c(NC(=O)OCC)n1)N=C(CN(C)c1ccccc1)CN2 | – | – | 46 | ILS [8]: 14%; EC50 [14]: 1200 nM
21 | 91000 | CCOC(=O)Nc1cc2c(c(NC(=O)OCC)n1)N=C(C)CN2 | – | – | 0 | –
22 | – | CCOC(=O)Nc1cc2ncc(CN(C)c3ccc(C(=O)OC)cc3)nc2c(N)n1 | – | – | – | EC50 [14]: 19000 nM
23 | 600 | CCOC(=O)Nc1cc2c(c(N)n1)NC(CN(C)c1ccccc1)CN2 (centres undefined) | – | – | 10 | –
24 | 670 | CCOC(=O)Nc1cc2ncc(CN(C)c3ccccc3)nc2c(N)n1 | – | – | – | –
25 | 29000 | CN(CC1=Nc2c(cc(N)nc2S)NC1)c1ccc(C(=O)O)cc1 | – | – | – | –
26 | – | CCOC(=O)Nc1cc2c(c(N)n1)N=C(c1ccc(C(F)(F)F)cc1)CN2 | 0 | 150 | – | ILS (mg/kg) [17]: 17%; Mitotic index [3]: 0.01
27 | – | CCOC(=O)Nc1ccc(/N=C/c2ccccc2)cn1 | 0 | > 300 | – | –
28 | – | CCOC(=O)Nc1cc2c(c(N)n1)N=C(c1ccccc1)CN2C | 12 | 160 | – | Mitotic index [11]: 0.68
29 | – | CCOC(=O)Nc1ccc(/N=C(/C=C(/O)OCC)c2ccccc2)c(N)n1 | – | > 300 | – | Mitotic index [3]: 0.03
30 | – | CCOC(=O)Nc1cc2c(c(N)n1)N=C(c1ccccc1)C(C)N2 (centres undefined) | 54 | 0.51 | – | ILS (mg/kg) [6]: 75%
31 | – | CCOC(=O)Nc1cc2c(c(N)n1)N=C(c1ccccc1)CN2 | 55 | 4.7 | – | Mitotic index [18]: 0.54; ILS (mg/kg) [17]: 51%; Mitotic index [19]: 0.65

Reference: ChEMBL document CHEMBL1122315, “1,2-Dihydropyrido[3,4-b]pyrazines: structure-activity relationships” (1983)
